The values that follow come from ChEMBL document CHEMBL4177662, “Phosphamide-containing diphenylpyrimidine analogues (PA-DPPYs) as potent focal adhesion kinase (FAK) inhibitors with enhanced activity against pancreatic cancer cell lines” (Bioorg Med Chem, 2017).

In test [1] the target is Epidermal growth factor receptor (Homo sapiens) (UniProt P00533). The test is described as follows: Inhibition of recombinant GST-tagged human EGFR cytoplasmic domain (668 to 1210 residues) expressed in baculovirus expression system at 100 nM relative to control. In outline: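 Part of a small kinase-panel profile run by an outsourced biochemical profiling service. The test compound was given at a single concentration of 100 nM, and activity was reported as percent inhibition rate.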

For test [2], the system named is ASPC1. The test is described as follows: Induction of apoptosis in human Aspc-1 cells assessed as early apoptotic cells at 5 uM after 72 hrs by Annexin V-FITC/propidium iodide staining-based flow cytometry (reference value: 0%). It is filed as functional. In outline: (§1)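 AsPC-1 cells (3 to 5×10^5 per well) were treated with DMSO solvent control or compound for 72 h in medium with 5% FBS. Cells were then stained with Annexin V-FITC and propidium iodide and analysed by flow cytometry. One representative experiment shown.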
In general terms: Flow cytometry measures light scatter and fluorescence of single cells or particles in a stream.

Test [3] deals with ASPC1. The test is described as follows: Antiproliferative activity against human Aspc-1 cells assessed as cell viability at 0.5 uM after 24 hrs by MTT assay (reference value: 100%). The following applies: ASPC1, 24 h, read-out: Activity. Format: functional. (In general: Tetrazolium assays rely on reduction of a dye to a coloured formazan, in cell work by metabolically active cells.)

The target in a further test is Focal adhesion kinase 1 (Homo sapiens, UniProt Q05397). Kind of test: Inhibition of recombinant full length GST-tagged human FAK expressed in baculovirus expression system at 100 nM relative to control. In outline:
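SelectScreen biochemical kinase profiling service; percent inhibition of each kinase at a single compound concentration of 100 nM.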

The subject of test [4] is ASPC1. Kind of test: Cell cycle arrest in human Aspc-1 cells assessed as accumulation at S phase at 2.5 uM after 72 hrs by propidium iodide staining-based flow cytometry (reference value: 59.70%). It is filed as functional.
The test system of test [5] is ASPC1. The test is described as follows: Induction of apoptosis in human Aspc-1 cells assessed as viable cells at 10 uM after 72 hrs by Annexin V-FITC/propidium iodide staining-based flow cytometry (reference value: 100%). The following applies: ASPC1, 72 h, read-out: Activity. It is filed as functional. In outline:
as §1

In test [6] the test system is ASPC1. The test is described as follows: Induction of apoptosis in human Aspc-1 cells assessed as necrotic cells at 5 uM after 72 hrs by Annexin V-FITC/propidium iodide staining-based flow cytometry (reference value: 0%). Format: functional. In outline:
as §1

For another test, the system named is PANC-1 (human). Kind of test: Antiproliferative activity against human PANC-1 cells assessed as cell viability at 8 uM after 48 hrs by MTT assay (reference value: 98.8%). The settings on record: PANC-1, 48 h.

Sequence of Focal adhesion kinase 1 (Q05397 2-1052 limits assumed): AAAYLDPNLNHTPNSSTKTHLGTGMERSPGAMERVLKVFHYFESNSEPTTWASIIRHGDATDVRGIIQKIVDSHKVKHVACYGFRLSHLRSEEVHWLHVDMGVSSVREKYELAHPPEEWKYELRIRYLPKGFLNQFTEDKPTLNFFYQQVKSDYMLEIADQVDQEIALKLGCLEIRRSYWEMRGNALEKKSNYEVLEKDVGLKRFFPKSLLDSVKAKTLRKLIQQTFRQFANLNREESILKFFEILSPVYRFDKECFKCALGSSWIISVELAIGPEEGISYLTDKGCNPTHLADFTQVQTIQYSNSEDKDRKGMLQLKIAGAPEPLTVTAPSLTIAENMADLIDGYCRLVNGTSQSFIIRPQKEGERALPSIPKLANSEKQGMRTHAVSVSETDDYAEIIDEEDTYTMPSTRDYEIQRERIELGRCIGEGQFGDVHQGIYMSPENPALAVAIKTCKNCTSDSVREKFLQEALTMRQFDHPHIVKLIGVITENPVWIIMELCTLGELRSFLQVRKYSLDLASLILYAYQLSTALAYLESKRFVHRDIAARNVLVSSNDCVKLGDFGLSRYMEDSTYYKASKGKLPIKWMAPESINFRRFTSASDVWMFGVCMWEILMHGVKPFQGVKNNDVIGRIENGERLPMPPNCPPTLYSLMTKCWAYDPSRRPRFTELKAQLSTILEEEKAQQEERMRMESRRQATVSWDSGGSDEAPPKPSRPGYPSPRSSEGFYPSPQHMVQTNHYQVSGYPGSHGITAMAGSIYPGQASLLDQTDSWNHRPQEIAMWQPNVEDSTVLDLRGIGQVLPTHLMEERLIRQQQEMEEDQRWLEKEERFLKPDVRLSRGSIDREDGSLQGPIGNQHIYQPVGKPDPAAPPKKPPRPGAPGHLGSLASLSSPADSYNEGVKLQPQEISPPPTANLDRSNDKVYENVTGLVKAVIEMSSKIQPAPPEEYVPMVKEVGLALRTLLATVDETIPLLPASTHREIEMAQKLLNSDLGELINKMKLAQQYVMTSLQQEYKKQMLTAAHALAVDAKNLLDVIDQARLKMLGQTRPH
Sequence of Epidermal growth factor receptor (Homo sapiens) (P00533 whole entry, the tested form may be a part): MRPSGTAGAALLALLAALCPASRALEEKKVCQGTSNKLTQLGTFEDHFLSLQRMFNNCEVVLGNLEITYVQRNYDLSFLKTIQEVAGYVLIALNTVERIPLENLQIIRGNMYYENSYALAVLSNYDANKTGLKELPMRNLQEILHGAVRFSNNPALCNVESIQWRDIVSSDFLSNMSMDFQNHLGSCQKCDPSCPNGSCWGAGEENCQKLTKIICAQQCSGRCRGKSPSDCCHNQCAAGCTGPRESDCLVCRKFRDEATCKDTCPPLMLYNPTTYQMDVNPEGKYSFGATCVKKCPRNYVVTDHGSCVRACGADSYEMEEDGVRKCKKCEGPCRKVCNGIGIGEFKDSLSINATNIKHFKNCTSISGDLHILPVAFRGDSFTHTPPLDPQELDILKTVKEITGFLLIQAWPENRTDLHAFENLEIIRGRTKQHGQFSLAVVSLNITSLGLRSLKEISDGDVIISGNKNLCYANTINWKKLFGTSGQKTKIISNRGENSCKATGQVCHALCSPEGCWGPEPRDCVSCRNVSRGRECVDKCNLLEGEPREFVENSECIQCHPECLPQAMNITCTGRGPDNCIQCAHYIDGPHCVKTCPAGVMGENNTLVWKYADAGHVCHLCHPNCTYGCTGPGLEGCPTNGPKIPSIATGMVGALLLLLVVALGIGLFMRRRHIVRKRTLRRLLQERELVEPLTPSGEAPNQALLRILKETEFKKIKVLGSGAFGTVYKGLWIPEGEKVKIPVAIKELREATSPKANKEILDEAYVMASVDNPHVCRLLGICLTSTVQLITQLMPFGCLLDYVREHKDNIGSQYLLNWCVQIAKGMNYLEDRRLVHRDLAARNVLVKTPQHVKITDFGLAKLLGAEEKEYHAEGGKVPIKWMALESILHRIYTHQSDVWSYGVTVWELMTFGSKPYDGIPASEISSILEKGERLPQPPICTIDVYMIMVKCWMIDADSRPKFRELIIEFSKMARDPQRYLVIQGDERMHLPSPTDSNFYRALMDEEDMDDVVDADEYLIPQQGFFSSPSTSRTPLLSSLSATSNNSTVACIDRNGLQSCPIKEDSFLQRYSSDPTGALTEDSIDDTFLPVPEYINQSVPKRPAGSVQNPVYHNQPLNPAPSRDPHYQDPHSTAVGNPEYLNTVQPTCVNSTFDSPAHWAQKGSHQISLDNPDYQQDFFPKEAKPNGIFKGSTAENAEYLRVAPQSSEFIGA

As to `CCOP(=O)(CCCOc1ccc(Nc2ncc([N+](=O)[O-])c(Nc3ccccc3C(=O)NC)n2)cc1)N1CCOCC1` (stereo not drawn), the figures for the inhibition (in test [1]; on Focal adhesion kinase 1) were 22% and 92%, respectively. In addition, the Activity is recorded as 16.3% with ASPC1 [2], 28% in the test on ASPC1 [4] and 3.3% in the test with ASPC1 [6]. The viability at 0.5 µM in the test with ASPC1 [3] was found to be 99.4%. Also, in the test with ASPC1 [5], the viability at 10 µM came to 7.7%. For the same molecule, the viability at 8 µM in the test with PANC-1 (human) was determined as 29.5%.

As a reminder, the inhibition is the relative decrease from the control value, in per cent.
